This is an account of results in ChEMBL document CHEMBL1921751, “Discovery of small molecules that enhance astrocyte differentiation in rat fetal neural stem cells” (Bioorg Med Chem Lett, 2011).

Calls of active or inactive are those of the source. The calls are words filed in the database; no cut-off is given here.

The subject of data set [1] is NSC. In words: Induction of beta3 tubulin mRNA expression in Sprague-Dawley rat embryonic cortex NSC at 5 uM after 1 day by RT-PCR analysis. The class given is functional, cell-based. An outline of the steps: (§1)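 First-strand cDNA was made from 2 µg total RNA using oligo(dT) primers and RevertAid reverse transcriptase. PCR ran 94 °C 5 min, then 26 cycles of 94 °C, 55–58 °C and 72 °C (0.5 min each), with a final 72 °C extension for 10 min.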

For data set [2], the system named is NSC. In words: Induction of S100 mRNA expression in Sprague-Dawley rat embryonic cortex NSC at 5 uM after 1 day by RT-PCR analysis relative to control. The class given is functional. Summed up: as §1
Data set [3] deals with NSC. The data set can be described thus: Cytotoxicity against Sprague-Dawley rat embryonic cortex NSC assessed as changes in morphology at 5 uM after 4 days by microscopic analysis. The data set is classed as cell-based. As to conditions: 96 h.
Data set [4] relates to NSC. In words: Cytotoxicity against Sprague-Dawley rat embryonic cortex NSC assessed as reduction in nuclei count at 5 uM after 4 days using DAPI staining by fluorescent microscopic analysis. The settings on record: 96 h. The data set is classed as cell-based.
In data set [5] the test system is NSC. The data set can be described thus: Induction of GFAP mRNA expression in Sprague-Dawley rat embryonic cortex NSC at 5 uM after 1 day by RT-PCR analysis relative to control. The class given is functional. Summed up:
as §1

Data set [6] has as its system NSC. In words: Induction of Sprague-Dawley rat embryonic cortex NSC differentiation assessed as GFAP-positive cells at 5 uM after 4 days by immunocytochemistry analysis relative to control. The data set is classed as functional. Summed up:
(§2)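 E14 rat cortical NSCs were grown as neurospheres, dissociated and plated on poly-D-lysine in growth-factor-free medium with 2% B27. They received 5 µM compound or 0.05% DMSO at 37 °C, 5% CO2, for 4 days. Cells were fixed in 4% PFA, stained with anti-GFAP or TuJ1 plus Cy3 secondary, and DAPI-counterstained. Positive/DAPI cells in random fields were normalised to control; mean±SEM, n=6, t-test.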

Data set [7] concerns NSC. In words: Induction of Sprague-Dawley rat embryonic cortex NSC differentiation assessed as TuJ1-positive cells at 5 uM after 4 days by immunocytochemistry analysis. The class given is functional, cell-based. Summed up:
as §2

For `O=C(Cc1ccccc1)NC(c1ccccc1)c1nnc(-c2ccccc2)o1` (configuration not stated), the result in the data set on NSC [1] and in the data set on NSC [7] was inactive. The “fold change (FC)” value in the data set with NSC [2], in the data set on NSC [5] and with NSC [6] was 2 in each case. Also, the Activity result with NSC [3] and with NSC [4] was “Non-toxic” each time.

`CC(C)(C)OC(=O)NC(c1ccc(F)cc1)c1nnc(-c2ccccc2)o1` (configuration not stated): the result in the data set with NSC [1] and in the data set on NSC [7] was inactive. Further, the outcome in the data set with NSC [2], in the data set on NSC [5] and in the data set with NSC [6] was Active.

Regarding `O=S(=O)(Cc1ccccc1)NC(c1ccc(F)cc1)c1nnc(-c2ccccc2)o1` (configuration not stated), the outcome with NSC [1] and in the data set on NSC [7] was inactive. Besides, the result in the data set on NSC [2], in the data set on NSC [5] and in the data set on NSC [6] was Active.

Turning to `O=C(Cc1ccccc1)NC(c1ccc(F)cc1)c1nnc(-c2ccccc2)o1` (configuration not stated), the outcome with NSC [1] and in the data set with NSC [7] was inactive. Further, the “fold change (FC)” value in the data set with NSC [2], in the data set on NSC [5] and in the data set on NSC [6] was 2 throughout.

Take `O=S(=O)(NC(c1ccc(F)cc1)c1nnc(-c2ccccc2)o1)c1ccccc1` (configuration not stated): the result in the data set with NSC [1] and with NSC [7] was inactive. For the same compound, the result in the data set on NSC [2], in the data set with NSC [5] and in the data set with NSC [6] was Active.

As to `O=C(NC(c1ccc(F)cc1)c1nnc(-c2ccccc2)o1)c1ccccc1` (configuration not stated), the outcome with NSC [1] and with NSC [7] was inactive. The result with NSC [2], in the data set with NSC [5] and with NSC [6] was Active.
